Experimental data published in ChEMBL document CHEMBL1641426, “Microwave assisted one pot synthesis of some novel 2,5-disubstituted 1,3,4-oxadiazoles as antifungal agents” (2011).
≈ marks a conversion by molar mass, not a printed value. Calls of active or inactive are those of the source. The rule behind the calls is not given here.

Key:
[1] = system: Aspergillus flavus; assay: Antifungal activity against Aspergillus flavus assessed as macroscopically visible colonies after 48 and 72 hrs by standard agar dilution method; format: functional
Outline: (§1)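 MIC by standard agar method. Tested against Candida albicans, Fusarium oxysporum, Aspergillus flavus, Aspergillus niger and Cryptococcus neoformans. Dimethyl sulfoxide served as solvent control, and miconazole and fluconazole served as reference standards.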

[2] = system: Cryptococcus neoformans; assay: Antifungal activity against Cryptococcus neoformans assessed as appearance of macroscopically visible colonies after 48 and 72 hrs by standard agar dilution method; format: functional; outline: as §1
[3] = system: Aspergillus niger; assay: Antifungal activity against Aspergillus niger assessed as macroscopically visible colonies after 48 and 72 hrs by standard agar dilution method; format: functional; outline: as §1
[4] = system: Fusarium oxysporum; assay: Antifungal activity against Fusarium oxysporum assessed as macroscopically visible colonies after 48 and 72 hrs by standard agar dilution method; format: functional; outline: as §1
[5] = system: Candida albicans; assay: Antifungal activity against Candida albicans assessed as macroscopically visible colonies after 48 and 72 hrs by standard agar dilution method; format: functional; outline: as §1
[6] = system: Cryptococcus neoformans; assay: Antifungal activity against Cryptococcus neoformans assessed as appearance of macroscopically visible colonies upto 200 ug/ml after 48 and 72 hrs by standard agar dilution method; format: functional, organism-based; outline: as §1
[7] = system: Candida albicans; assay: Antifungal activity against Candida albicans assessed as macroscopically visible colonies upto 200 ug/ml after 48 and 72 hrs by standard agar dilution method; format: functional, organism-based; outline: as §1
[8] = system: Aspergillus niger; assay: Antifungal activity against Aspergillus niger assessed as macroscopically visible colonies upto 200 ug/ml after 48 and 72 hrs by standard agar dilution method; format: functional, organism-based; outline: as §1

Row | SMILES | MIC [1] [µg/mL] | MIC [2] [µg/mL] | MIC [3] [µg/mL] | MIC [4] [µg/mL] | MIC [5] [µg/mL] | Activity [6] | Activity [7] | Activity [8]
1 | CN1CCC(n2cc(-c3nnc(-c4ccccc4)o3)nn2)CC1 | 60 (≈ 193 µM) | 90 (≈ 290 µM) | 80 (≈ 258 µM) | 70 (≈ 226 µM) | 70 (≈ 226 µM) | – | – | –
2 | CC(C)(C)OC(=O)N1CCC(n2cc(-c3nnc(-c4ccccc4)o3)nn2)CC1 | 100 (≈ 252 µM) | – | 150 (≈ 378 µM) | 125 (≈ 315 µM) | 100 (≈ 252 µM) | inactive | – | –
3 | CCN1CCC(n2cc(-c3nnc(-c4cccc(OC)c4)o3)nn2)CC1 | 50 (≈ 141 µM) | 100 (≈ 282 µM) | 75 (≈ 212 µM) | 60 (≈ 169 µM) | 50 (≈ 141 µM) | – | – | –
4 | CCN1CCC(n2cc(-c3nnc(-c4ccccc4)o3)nn2)CC1 | 60 (≈ 185 µM) | 80 (≈ 247 µM) | 80 (≈ 247 µM) | 50 (≈ 154 µM) | 55 (≈ 170 µM) | – | – | –
5 | Clc1ccc(COC(Cn2ccnc2)c2ccc(Cl)cc2Cl)c(Cl)c1 (stereo not given) [MICONAZOLE] | 12.5 (≈ 30 µM) | 25 (≈ 60.1 µM) | 12.5 (≈ 30 µM) | 25 (≈ 60.1 µM) | 25 (≈ 60.1 µM) | – | – | –
6 | CS(=O)(=O)N1CCC(n2cc(-c3nnc(-c4cccc(Cl)c4)o3)nn2)CC1 | 15 (≈ 36.7 µM) | 50 (≈ 122 µM) | 20 (≈ 48.9 µM) | 25 (≈ 61.1 µM) | 25 (≈ 61.1 µM) | – | – | –
7 | CC(=O)N1CCC(n2cc(-c3nnc(-c4cccc(C)c4)o3)nn2)CC1 | 35 (≈ 99.3 µM) | – | 40 (≈ 114 µM) | 40 (≈ 114 µM) | 45 (≈ 128 µM) | inactive | – | –
8 | CS(=O)(=O)N1CCC(n2cc(-c3nnc(-c4ccccc4)o3)nn2)CC1 | 45 (≈ 120 µM) | 55 (≈ 147 µM) | 40 (≈ 107 µM) | 40 (≈ 107 µM) | 35 (≈ 93.5 µM) | – | – | –
9 | COc1cccc(-c2nnc(-c3cn(C4CCN(C)CC4)nn3)o2)c1 | 50 (≈ 147 µM) | 80 (≈ 235 µM) | 70 (≈ 206 µM) | 65 (≈ 191 µM) | 60 (≈ 176 µM) | – | – | –
10 | CCN1CCC(n2cc(-c3nnc(-c4cccc(O)c4)o3)nn2)CC1 | 20 (≈ 58.8 µM) | 60 (≈ 176 µM) | 20 (≈ 58.8 µM) | 35 (≈ 103 µM) | 35 (≈ 103 µM) | – | – | –
11 | O=C(c1ccc(Cl)cc1)N1CCC(n2cc(-c3nnc(-c4ccccc4)o3)nn2)CC1 | 90 (≈ 207 µM) | – | 100 (≈ 230 µM) | 90 (≈ 207 µM) | 150 (≈ 345 µM) | inactive | – | –
12 | CCN1CCC(n2cc(-c3nnc(-c4cccc(Cl)c4)o3)nn2)CC1 | 25 (≈ 69.7 µM) | 50 (≈ 139 µM) | 50 (≈ 139 µM) | 35 (≈ 97.5 µM) | 40 (≈ 111 µM) | – | – | –
13 | CN1CCC(n2cc(-c3nnc(-c4cccc(Cl)c4)o3)nn2)CC1 | 40 (≈ 116 µM) | 150 (≈ 435 µM) | 45 (≈ 131 µM) | 50 (≈ 145 µM) | 55 (≈ 160 µM) | – | – | –
14 | CS(=O)(=O)N1CCC(n2cc(-c3nnc(-c4cccc(O)c4)o3)nn2)CC1 | 15 (≈ 38.4 µM) | 100 (≈ 256 µM) | 15 (≈ 38.4 µM) | 25 (≈ 64 µM) | 30 (≈ 76.8 µM) | – | – | –
15 | CN1CCC(n2cc(-c3nnc(-c4cccc(O)c4)o3)nn2)CC1 | 25 (≈ 76.6 µM) | – | 35 (≈ 107 µM) | 35 (≈ 107 µM) | 40 (≈ 123 µM) | inactive | – | –
16 | c1ccc(-c2nnc(-c3cn(C4CCNCC4)nn3)o2)cc1 | 90 (≈ 304 µM) | 150 (≈ 506 µM) | 125 (≈ 422 µM) | 85 (≈ 287 µM) | 80 (≈ 270 µM) | – | – | –
17 | OC(Cn1cncn1)(Cn1cncn1)c1ccc(F)cc1F [FLUCONAZOLE] | 5 (≈ 16.3 µM) | 5 (≈ 16.3 µM) | 10 (≈ 32.7 µM) | 5 (≈ 16.3 µM) | 5 (≈ 16.3 µM) | – | – | –
18 | CS(=O)(=O)N1CCC(n2cc(-c3nnc(-c4cccc([N+](=O)[O-])c4)o3)nn2)CC1 | 50 (≈ 119 µM) | 90 (≈ 215 µM) | 70 (≈ 167 µM) | 55 (≈ 131 µM) | 40 (≈ 95.4 µM) | – | – | –
19 | O=C(c1ccccc1)N1CCC(n2cc(-c3nnc(-c4ccccc4)o3)nn2)CC1 | 150 (≈ 375 µM) | – | 175 (≈ 437 µM) | 100 (≈ 250 µM) | – | inactive | inactive | –
20 | Cc1cccc(-c2nnc(-c3cn(C4CCN(C(=O)c5ccccc5)CC4)nn3)o2)c1 | 150 (≈ 362 µM) | – | – | 100 (≈ 241 µM) | – | inactive | inactive | inactive
21 | CC(=O)N1CCC(n2cc(-c3nnc(-c4cccc(Cl)c4)o3)nn2)CC1 | 20 (≈ 53.6 µM) | – | 25 (≈ 67.1 µM) | 30 (≈ 80.5 µM) | 35 (≈ 93.9 µM) | inactive | – | –
